Source: PubChem BioAssay (PCMD)
FXIa inh – blocks human coagulation factor XIa protease activity | P03951 | purified FXIa, Boc-Glu-Ala-Arg-AMC fluorogenic substrate | inhibition, % at 5 µM | actives 0.14% (n = 220,000) | AID 798;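 active = inhibition of at least 40%; inactive = inhibition below 40%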;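 note: fluorescence of freed AMC excited at 355 nm; 0% = enzyme without compound and 100% = no enzyme blank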
FXIIa inh – factor XIIa (human) inhibition | purified FXIIa, Boc-QGR-AMC fluorogenic substrate, 2 h | inhibition, % at 5 µM | actives 0.3% (n = 220,000) | AID 800; in the data active = inhibition above about 40%;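 note: 0% = enzyme with no compound and 100% = blank without enzyme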
thrombin 1536 – thrombin (human) inhibition. P00734. alpha-thrombin, Boc-VPR-AMC fluorogenic substrate cleavage. inhibition, % at 5 µM. actives 0.26% (n = 220,000). AID 1046;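 active = inhibition at or above 40%; inactive = inhibition below 40%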;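 note: 0% = enzyme with no compound and 100% = wells without enzyme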
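Material: human alpha-thrombin enzyme / Medium: pH 7.5 Tris (50 mM) with NaCl 150 mM, Tween 20 0.05% / Compound: single-point dosing at 5 µM, 0.2% DMSO / Incubation: enzyme reaction carried out at room temperature / Detection: AMC fluorescence, 355/460 nm / Read-out basis: percent inhibition scaled between no-compound controls and no-enzyme blanks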
hK5 inh – blocks human kallikrein 5 protease activity; Q9Y337; recombinant hK5, fluorogenic AMC substrate cleavage; inhibition, % at 5 µM; actives 0.59% (n = 210,000); AID 873;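 active = inhibition of 40% or more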;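 note: 0% = enzyme controls without compound and 100% = no-enzyme blanks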
Target sequence (Q9Y337 67-293 limits assumed): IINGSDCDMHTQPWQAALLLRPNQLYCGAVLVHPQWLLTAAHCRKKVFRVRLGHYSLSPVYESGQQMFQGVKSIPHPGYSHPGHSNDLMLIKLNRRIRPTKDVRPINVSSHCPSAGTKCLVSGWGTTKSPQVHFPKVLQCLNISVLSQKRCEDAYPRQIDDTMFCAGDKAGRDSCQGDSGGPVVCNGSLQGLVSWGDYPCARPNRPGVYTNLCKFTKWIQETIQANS
Starred values were filed as active, the others as inactive; / = no result shown. Rows were chosen to be rich in hits. Some 1% of all compounds tested hit in one or more screens of this group.

SMILES	FXIa inh	FXIIa inh	thrombin 1536	hK5 inh
CC(C)n1cc(/C(N)=N/O)c(=O)n(Cc2ccccc2)c1=O	-6.0	8.9	3.4	1.1
Cc1ccc(NC(=O)C2CCCN2C(=O)NC2CCCCC2)cc1 (stereo not given)	-7.2	6.4	-10.4	-1.1
Clc1cc(Cl)cc(CN2CCSCC2)c1	-2.3	9.7	-0.7	-1.9
NC(=O)c1ccsc1NC(=O)c1nc(-c2ccccc2)n(-c2ccccc2)n1	2.5	8.3	44.1*	-36.9
COc1cccc(Nc2nc3ccccc3n3cnnc23)c1	2.0	16.9	1.6	64.0*
Nc1ccccc1Nc1ccncc1[N+](=O)[O-]	-3.0	-11.5	-7.9	-2.2
O=C(COC(=O)c1cc(=O)[nH]c(=O)[nH]1)NCc1ccccc1	-3.4	-5.1	14.7	0.8
CC(NC(=O)COc1ccccc1)C(c1cccs1)N1CCCC1 (stereo not given)	-0.6	9.5	-2.2	3.3
CO/N=C(\N)c1nonc1N	57.6*	24.8	16.9	21.9
NS(=O)(=O)c1ccc(CCNCC(=O)N2CCC(Cc3ccccc3)CC2)cc1	-4.7	6.5	-4.0	-5.6
COC(=O)NCC(c1ccco1)N1CCN(c2ccc(F)cc2)CC1 (stereo not given)	0.5	-2.3	27.4	43.3*
Cc1cc(C)c(OCC(=O)Nc2nnn(C)n2)c(Br)c1	0.5	-1.1	-9.0	-36.4
CCCOc1cccc(C(=O)N(Cc2ccco2)C2CCS(=O)(=O)C2)c1 (stereo not given)	9.3	14.9	57.4*	21.7
Cc1ccc(C)c(NC(=O)/C(C#N)=C/c2cn(CC(=O)NCc3ccco3)c3ccccc23)c1	11.8	1.4	30.7	45.8*
O=C(CSc1nnc(-c2ccccc2)c(-c2ccccc2)n1)Nc1ccc(Br)cn1	23.3	28.1	61.7*	1.6
Cc1ccc(C(=O)NC(C)C(c2cccs2)N2CCCC2)s1 (stereo not given)	36.6	/	45.1*	15.6
Fc1ccc(Nc2nc(N/N=C/c3ccco3)nc(N3CCCCC3)n2)cc1	4.2	13.7	-8.9	11.1
COc1ccc(CN(C(=O)c2snc(C(N)=O)c2N)C(C(=O)NC(C)(C)C)c2ccco2)cc1 (stereo not given)	-8.7	43.1*	-2.9	11.1
Cc1cccc(C)c1-n1nnnc1C1(Nc2ccccc2)CCCCC1	-12.6	-0.5	-1.1	-17.5
COc1ccc(N(CC(=O)NCc2ccc(Cl)cc2)S(=O)(=O)c2ccccc2[N+](=O)[O-])c(OC)c1	102.2*	37.1	15.9	22.7
O=C(NCC1CCCO1)C(=O)NCC(c1ccco1)N1CCN(c2ccccc2F)CC1 (stereo not given)	6.4	14.7	-5.0	-15.7
Cc1ccc(-c2nnc3n2N=C(c2ccc(Br)cc2)CS3)cc1	39.9	53.4*	-5.7	-7.6
COc1ccc(-c2ncccc2OC(=O)C23CC4CC(CC(C4)C2)C3)cc1	2.8	-0.5	17.8	60.2*
O=C(Nc1ccccc1)N1CCN(c2ncccn2)CC1	-0.2	12.6	-5.9	-10.9
COC(=O)C(C)NC(=O)C1CCCN1S(=O)(=O)c1cc(C)c(Cl)cc1C (stereo not given)	5.5	48.3*	17.1	48.9*
SMILES	FXIa inh	FXIIa inh	thrombin 1536	hK5 inh
NC1=NC[C@H](CC2CCCCC2)N1CCc1cc(C(F)(F)F)cc(C(F)(F)F)c1	-4.9	6.0	-0.6	-2.4
O=C(Nc1ccc(F)cc1F)c1ccc(-n2cncn2)nc1	-2.8	5.6	43.7*	-4.9
Cc1cc(/C(N)=N/OC(=O)c2ccc(Cl)cc2)no1	-5.7	8.1	-1.8	44.1*
Cc1ccc(S(=O)(=O)N2CCN(C(=O)c3ccccc3)CC2)c(C)c1NS(C)(=O)=O	-3.3	4.7	-8.8	-1.6
Cc1ccc(C(=O)Oc2ccc(C(=O)COC(=O)C3CC(=O)N(Cc4ccco4)C3)cc2)cc1 (stereo not given)	4.1	13.8	-4.3	-18.7
CCOC(=O)c1ccc(NC(=O)c2ccc3c(c2)OCO3)cc1	-1.2	10.8	0.2	2.3
COc1ccc(OC)c(/C=N/Nc2cc(C)nc(N3CCOCC3)n2)c1	33.6	40.0*	13.3	58.3*
O=C(c1ccc2c(c1)OCO2)N1CCC(Cc2ccccc2)CC1	1.7	2.1	-4.7	-1.7
O=C(O)c1cc([N+](=O)[O-])ccc1NCCc1ccccc1	3.6	7.2	-1.6	1.1
O=C(Nc1nnc(SCC(=O)N2CCOCC2)s1)c1ccccc1	4.3	1.9	-5.5	-15.3
Cc1occc1C(=O)Nc1ccccc1C(=O)O	-0.9	2.8	0.8	-9.4
Cc1cccc(CN2CCN(CC(=O)N3CCCC3)C2=O)c1	42.9*	8.0	2.6	-17.4
OCCC1CN(Cc2ccc3c(c2)CCO3)CCN1Cc1ccc(F)cc1 (stereo not given)	-1.2	6.1	-2.3	/
CCNc1nc(SC(C)C(=O)OC)nc(N2CCOCC2)n1 (stereo not given)	-4.7	-1.6	-1.0	115.4*
COc1cccc(CNc2nc3ccc(C)cc3n3cnnc23)c1	3.2	10.9	-0.4	4.9
COc1ccc(C(=O)NC(=S)Nc2ccccc2N2CCCCC2)cc1[N+](=O)[O-]	8.6	15.0	-0.5	-24.8
C/C(=N\OC(=O)NC(C)C)c1sc(-c2ccc(Cl)cc2)nc1C	7.9	12.8	19.2	58.4*
CCc1ccc(S(=O)(=O)ON2C(=O)c3ccccc3C2=O)cc1	21.6	14.8	60.0*	1.4
Cc1nc2cc(C(=O)NCc3cccnc3)ccc2n1-c1ccc(F)cc1F	-1.5	7.2	-10.9	-2.4
Cc1cc(C(=O)CSc2nnnn2C)c(C)n1-c1cccc(F)c1	13.9	22.6	49.2*	34.3
COC(C[C@H](O)C[C@@H](O)[C@H](C)OCc1ccccc1)OC	25.7	46.3*	-2.6	16.6
Cc1ccc(-c2nnc(SCC(=O)Nc3sc(C)c(C)c3C#N)n2C)cc1	2.5	7.8	0.4	-2.5
COc1cccc(NC(C)(C)c2nnnn2-c2c(C)cccc2C)c1	43.8*	66.1*	1.4	28.7
COc1ccccc1N(C)S(=O)(=O)c1ccc(C(=O)OCC(=O)NCc2cccs2)cc1	-2.4	7.3	-4.0	-2.0
NS(=O)(=O)c1ccc(NC(=S)Nc2ccc(F)c(F)c2)cc1	9.9	19.8	-3.0	-19.4
Cc1ccsc1CNC(=O)c1c(-c2ccccc2)noc1C	-16.8	1.0	-8.2	41.7*
Cc1cc(C)c(NC(=S)NC(=O)c2ccc(-c3ccccc3)cc2)c(C)c1	14.3	33.9	9.1	56.6*
COc1ccc(N2CCN(C(=O)c3ccccc3Br)CC2)c([N+](=O)[O-])c1	-7.0	-4.7	-2.7	-24.4
O=C(NCc1ccc(C(F)(F)F)cc1)C12CN(Cc3ccccc3)CC1C(c1cccc([N+](=O)[O-])c1)=NO2 (stereo not given)	7.6	8.9	16.9	42.1*
